Measured values: ChEMBL document CHEMBL4680229, “Design, synthesis and bioactivity study of N-salicyloyl tryptamine derivatives as multifunctional agents for the treatment of neuroinflammation” (Eur J Med Chem, 2020)
The source made the active and inactive calls. No cut-off for these calls is given here.

Experiments:
BV-2 [1] = test: Antiinflammatory activity against LPS-induced mouse BV-2 cells assessed as decrease in INOS protein expression at 40 uM after 24 hrs by Western blot analysis relative to control; type: functional; design: scale not given: the % may be the effect or the level left
Procedure, shortened: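 BV2 cells in DMEM with 10% FBS; LPS 1 μg/mL plus compound at 10, 20 or 40 μM final for 24 h. Lysates in RIPA with 1 mM PMSF; 30 μg protein on 8% SDS-PAGE and blotted for iNOS and COX-2, GAPDH as reference; ECL detection and densitometry; at least three independent experiments.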

[2] = Toxicity in Kunming mouse assessed as changes in liver at 1000 mg/kg, po after 14 days; type: organism-based; settings: in vivo, 336 h, time 14 day
Procedure, shortened: (§1)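 Mice, five male and five female, given a single oral dose of 1000 mg/kg and observed for behaviour for 14 days. Heart, liver, kidney and stomach then examined grossly and after H&E staining, compared with vehicle controls.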

[3] = Tmax in Sprague-Dawley rat at 50 mg/kg, ip up to 24 hrs by LC-MS analysis; type: ADME, organism-based; settings: in vivo
Procedure, shortened: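 Male Sprague-Dawley rats, six per group, single 50 mg/kg intraperitoneal dose; parameters derived by non-compartmental analysis using the linear trapezoidal method; mean ± SD, n = 6.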

C6 [4] = test: Antiinflammatory activity against LPS-induced rat C6 cells assessed as decrease in GFAP protein expression at 20 uM after 24 hrs by DAPI staining based confocal laser microscopic method; type: functional, cell-based
Procedure, shortened: (§2)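 Cells on glass slides with compound at 20 μM final for 24 h: C6 with LPS 10 μg/mL stained for GFAP, BV2 with LPS 1 μg/mL stained for Iba-1. Fixed in 4% paraformaldehyde, blocked in 1% BSA/0.3% Triton X-100, primary antibody 1:100 overnight at 4 °C, secondary 1:200, DAPI mount, confocal imaging. Intensity given as % of LPS group, n = 3.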

C6 [5] = test: Inhibition of LPS-induced TNFalpha production in rat C6 cells after 24 hrs by ELISA; type: functional, cell-based; settings: dose 10-40 µM
Procedure, shortened: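 C6 cells at 5×10^5 cells/mL stimulated with LPS 10 μg/mL; compound at 10, 20 or 40 μM final for 24 h. Supernatant TNF-α measured by sandwich ELISA at 450 nm; at least three independent experiments.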

[6] = Toxicity in LPS-induced hippocampal neuroinflammatory Kunming mouse model assessed as death at 50 mg/kg, ip administered bid for 6 days […]; type: organism-based; settings: in vivo, 144 h, time 6 day
Procedure, shortened: (§3)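 Male Kunming mice (8 weeks, 20–25 g, n = 10/group) were anaesthetised with i.p. chloral hydrate, then given LPS (3 μL of 10 mg/mL) into the lateral ventricle at 0.5 μL/min; sham mice received 3 μL saline. Compound was then given i.p. at 50 mg/kg in saline with 1% methyl cellulose for six consecutive days. Behaviour and deaths were recorded, and hippocampal slices were Nissl-stained.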

BV-2 [7] = test: Cytotoxicity against mouse BV-2 cells assessed as reduction in cell viability after 24 hrs by MTT assay; type: cell-based; settings: BV-2, 24 h
Procedure, shortened: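 C6 or BV2 cells seeded at 1–5×10^5 per well; after 12 h exposed to 0, 6.25, 12.5, 25, 50 or 100 μM (final, DMSO <0.4%) for 24 h. MTT added for 4 h, dissolved in DMSO, read at 570 nm. IC50 as mean of three independent experiments run in triplicate.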

Homo sapiens = species on record: Homo sapiens; test: Selectivity index, ratio of IC50 for inhibition of human COX1 to IC50 for inhibition of human COX2
BV-2 [8] = test: Antiinflammatory activity against LPS-induced mouse BV-2 cells assessed as increase in IL-10 production at 40 uM after 24 hrs by ELISA; type: functional, cell-based
Procedure, shortened: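 BV2 cells at 5×10^5 cells/mL stimulated with LPS 1 μg/mL; compound at 10, 20 or 40 μM final for 24 h, DMSO in blanks. Supernatant TNF-α and IL-10 measured by sandwich ELISA and PGE2 by competitive ELISA, OD at 450 nm; at least three independent experiments.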

[9] = Antioxidant activity assessed as DPPH radical scavenging activity incubated for 30 mins; type: functional
Procedure, shortened: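 Compound in ethanol at 2.5–40 μM final, mixed 1:1 with 700 μmol/L ethanolic DPPH; 30 min in the dark at room temperature, absorbance at 515 nm. Serotonin used as standard; EC50 from three independent experiments.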

[10] = target: Prostaglandin G/H synthase 1 (Homo sapiens) (UniProt P23219); test: Inhibition of human COX1 assessed as reduction in PGF2alpha formation using arachidonic acid as substrate incubated for 10 mins by ELISA
Mus musculus [11] = test: Antiinflammatory activity against LPS-induced hippocampal neuroinflammatory Kunming mouse model assessed as reduction in GFAP level in hippocampus at 50 mg/kg, ip administered bid for 6 days by DAPI staining based microscopic method; type: functional, organism-based; settings: time 6.0 day
[12] = Toxicity in LPS-induced hippocampal neuroinflammatory Kunming mouse model assessed as behavioral changes at 50 mg/kg, ip administered bid for 6 days […]; type: organism-based; settings: in vivo, 144 h, time 6 day; procedure, shortened: as §3
C6 [13] = test: Antiinflammatory activity against LPS-induced rat C6 cells assessed as decrease in INOS protein expression at 40 uM after 24 hrs by Western blot analysis relative to control; type: functional; design: scale not given: the % may be the effect or the level left
Procedure, shortened: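 C6 cells; LPS 10 μg/mL plus compound at 10, 20 or 40 μM for 24 h. Lysates with RIPA/PMSF, 30 μg protein on 8% SDS-PAGE, iNOS immunoblot and densitometry; at least three independent experiments.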

[14] = Toxicity in po dose Kunming mouse after 14 days; type: organism-based; settings: in vivo, time 14 day
Procedure, shortened: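 Acute toxicity followed OECD guidelines in ten mice (five male, five female). A single oral dose of 1000 mg/kg was given, with a vehicle control group. Behaviour was observed over 14 days. Mice were then sacrificed for gross and H&E histological examination of heart, liver, kidney and stomach.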

[15] = target: Prostaglandin G/H synthase 2 (Homo sapiens) (UniProt P35354); test: Inhibition of human COX2 assessed as reduction in PGF2alpha formation using arachidonic acid as substrate incubated for 10 mins by ELISA
BV-2 [16] = test: Antiinflammatory activity against LPS-induced mouse BV-2 cells assessed as decrease in iba-1 protein expression at 20 uM after 24 hrs by DAPI staining based confocal laser microscopic method; type: functional, cell-based; procedure, shortened: as §2
[17] = Toxicity in Kunming mouse assessed as changes in stomach at 1000 mg/kg, po after 14 days; type: organism-based; settings: in vivo, 336 h, time 14 day; procedure, shortened: as §1
[18] = Toxicity in Kunming mouse assessed as behavioral changes at 1000 mg/kg, po up to 14 days; type: organism-based; settings: in vivo, 336 h, time <=14 day; procedure, shortened: as §1
[19] = Toxicity in Kunming mouse assessed as changes in heart at 1000 mg/kg, po after 14 days; type: organism-based; settings: in vivo, 336 h, time 14 day; procedure, shortened: as §1
Mus musculus [20] = test: Antiinflammatory activity against LPS-induced hippocampal neuroinflammatory Kunming mouse model assessed as reduction in GFAP level in hippocampus at 50 mg/kg, ip administered bid for 6 days by Western blot analysis; type: functional, organism-based; settings: time 6.0 day
[21] = Toxicity in Kunming mouse assessed as changes in kidney at 1000 mg/kg, po after 14 days; type: organism-based; settings: in vivo, 336 h, time 14 day; procedure, shortened: as §1
Mus musculus [22] = test: Antiinflammatory activity against LPS-induced hippocampal neuroinflammatory Kunming mouse model assessed as increase in integral neurons at 50 mg/kg, ip administered bid for 6 days by Nissl staining based microscopic method; type: functional, organism-based; settings: time 6.0 day

Chain of Prostaglandin G/H synthase 2 (Homo sapiens) (P35354 whole entry, looked up): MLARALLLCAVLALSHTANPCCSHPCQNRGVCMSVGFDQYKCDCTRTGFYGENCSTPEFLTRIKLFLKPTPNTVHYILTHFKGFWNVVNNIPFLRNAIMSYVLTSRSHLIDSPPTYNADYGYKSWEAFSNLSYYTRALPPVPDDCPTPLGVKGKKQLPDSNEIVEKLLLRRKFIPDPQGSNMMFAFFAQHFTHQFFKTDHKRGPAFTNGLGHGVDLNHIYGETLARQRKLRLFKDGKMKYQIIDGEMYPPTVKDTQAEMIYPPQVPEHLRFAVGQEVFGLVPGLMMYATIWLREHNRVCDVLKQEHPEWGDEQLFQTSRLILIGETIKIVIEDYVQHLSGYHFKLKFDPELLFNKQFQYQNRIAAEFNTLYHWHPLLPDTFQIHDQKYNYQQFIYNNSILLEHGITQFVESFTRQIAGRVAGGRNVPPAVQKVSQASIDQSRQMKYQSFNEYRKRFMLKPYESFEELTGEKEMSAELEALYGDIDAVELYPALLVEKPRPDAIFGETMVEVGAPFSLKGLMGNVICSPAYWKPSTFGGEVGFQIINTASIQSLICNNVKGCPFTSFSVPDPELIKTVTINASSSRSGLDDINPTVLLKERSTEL

Compound	Activity (BV-2 [1])	Activity [2]	Tmax [3] [min]	Activity (C6 [4])	inhibition (C6 [5])	Activity [6]	IC50 (BV-2 [7]) [µM]	Ratio IC50 (Homo sapiens)	Activity (BV-2 [8])	EC50 [9] [µM]	IC50 [10] [µM]	Activity (Mus musculus [11])	Activity [12]	Activity (C6 [13]) [%]	LD50 at 336 h [14] [mg/kg]	IC50 [15] [µM]	Activity (BV-2 [16])	Activity [17]	Activity [18]	Activity [19]	also measured
Cc1ccc(C(=O)NCCc2c[nH]c3ccccc23)c(O)c1	100%	Non-Toxic	11.4	Active	Dose-dependent effect	Non-Toxic	> 100	3.95	Active	25.2	16.4	Active	Non-Toxic	29	> 1000	4.16	Active	Non-Toxic	Non-Toxic	Non-Toxic	Activity (Mus musculus [20]): Active; Activity [21]: Non-Toxic; Activity (Mus musculus [22]): Active
O=C(NCCc1c[nH]c2ccc(O)cc12)c1ccccc1Nc1ccccc1	inactive	Non-Toxic	55.2	Active	Dose-dependent effect	Non-Toxic	> 100	0.76	Active	3.82	0.38	Active	Non-Toxic	95	> 1000	0.5	Active	Non-Toxic	Non-Toxic	Non-Toxic	Activity (Mus musculus [20]): Active; Activity [21]: Non-Toxic; Activity (Mus musculus [22]): Active
